Source: PubChem BioAssay
Unmarked numbers belong to inactive results.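 How the source made its calls: active means viability at or below 30% in both replicate assays; inconclusive means viability at or below 30% in just one of the two assays; inactive means the rest.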

assay: HUVEC growth inhibition – cell-based, human, primary screen (AID 575); conditions: HUVEC proliferation, CellTiter-Glo luminescence, 72 h; at 10 µM; active compounds read low;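 further: 100% = median of untreated cell wells with 0.1% DMSO on each plate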
Method in brief: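 System – primary HUVEC, no more than 12 passages · Medium – Low-serum (2% FBS) EBM, supplemented · Times – 72 h exposure, 37 °C, 5% CO2, 30 min RT equilibration · Measured by – luminescent ATP assay · Read-out – % viability relative to median vehicle-well signal on each plate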

First: CCOC(=O)C1CCCN(C(=O)c2cccs2)C1 (stereo unspecified)
Second: CCOC(=O)N1CCN(C(=O)Nc2ccc3oc(C)nc3c2)CC1
The viability of the first is lower: 96.7% for the first, 98.2% for the second.

Going from `O=C(CSc1nnc(-c2ccccc2)o1)N1CCN(c2ccccc2)CC1` to `O=C(CSc1nc2ccccc2o1)N1CCN(c2ccc(Cl)cc2)CC1`, the viability rises from 89.9% to 92.6%.

First: CCCC(=O)N1CCN(c2ccc(NC(=O)c3ccc(Br)o3)cc2)CC1
Second: CCCCOc1ccc(C(=O)Nc2ccc(N3CCN(C(=O)C(C)C)CC3)cc2)cc1
The viability of the first is higher: 125% for the first, 79.3% for the second.

Compared with `COC(=O)c1[nH]c(C)c(/C(O)=C2\C(=O)C(=O)N(CCCN3CCOCC3)C2c2ccccn2)c1C` (stereo unspecified), `CCn1c(CSc2nc(C)cc(C)n2)nnc1SCC(=O)Nc1ccccc1` is lower in viability: 109% for the first, 104% for the second.

Going from `CN(C)c1oc(-c2ccccc2Cl)nc1C#N` to `CCOC(=O)CN(C)Cc1c[nH]c2ccccc12`, the viability rises from 56.5% to 80.4%.

Going from `Cc1ccccc1C(=O)N1CCC(C(=O)Nc2ccc(S(=O)(=O)N3CCCC3)cc2)CC1` to `O=C(c1ccc(-c2ccccc2)cc1)N1CCC(C(=O)N2CCCC2)CC1`, the viability rises from 97.1% to 97.3%.

Compared with `Cc1ccc(-c2[nH]nc3c2C(c2ccoc2)C(C#N)=C(N)O3)cc1C` (stereo unspecified), `Cc1cccc(-n2ncc3c(NCc4ccccn4)ncnc32)c1` is higher in viability: 90.2% for the first, 97.5% for the second.

First: COc1ccc(N(CC(=O)Nc2ccc(F)c(Cl)c2)S(=O)(=O)c2c(C)noc2C)cc1
Second: COc1ccccc1NC1=NC2(CCCC2)N=C(N)N1
The viability of the first is higher: 93.8% for the first, 91.3% for the second.
